Here are results for 24 compounds from ChEMBL document CHEMBL3233008, “Design, synthesis, and biological evaluation of Erythrina alkaloid analogues as neuronal nicotinic acetylcholine receptor antagonists” (J Med Chem, 2013).

Active and inactive are the calls of the source. No cut-off for these calls is given here.

Assay [1] deals with Nicotinic acetylcholine receptor alpha-4/beta-2 (Mus musculus, UniProt Q8R493+Q9ERK7). The experiment in a line: Antagonist activity at mouse alpha4/beta2 nAChR expressed in HEK293 cells assessed as inhibition of (S)-nicotine-induced activity by FLIPR membrane potential blue assay. Format: cell-based. In a few lines: (§1)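 Mouse α4β2 in stably transfected HEK293T cells and rat α3β4 in stable HEK293 cells; FLIPR Membrane Potential Blue read-out. (S)-Nicotine agonist at EC70–EC80: 1 μM for α4β2, 3 μM for α3β4. Functional IC50 from 3–5 experiments in duplicate.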

The target in assay [2] is T1, Neuronal acetylcholine receptor; alpha3/beta4 (Rattus norvegicus, UniProt P04757+P12392). Nature of the assay: Displacement of [3H]epibatidine from rat alpha3/beta4 nAChR expressed in HEK293 cells. The assay is classed as cell-based. In a few lines: (§2)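 Membranes from HEK293 cells stably expressing rat α4β2, α3β4 or α4β4; [3H]epibatidine competition binding. IC50 converted to Ki by Cheng–Prusoff. Means of 3–5 experiments in duplicate.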
(Displacement assays read how much labelled ligand stays bound in the presence of the test substance.)

Assay [3] concerns the target T1, Neuronal acetylcholine receptor; alpha3/beta4. The experiment in a line: Antagonist activity at rat alpha3/beta4 nAChR expressed in HEK293 cells assessed as inhibition of (S)-nicotine-induced activity by FLIPR membrane potential blue assay. The assay is classed as cell-based. An outline of the steps:
as §1

The target in assay [4] is Neuronal acetylcholine receptor; alpha4/beta2 (Rattus norvegicus, UniProt P09483+P12390). The experiment in a line: (§3) Displacement of [3H]epibatidine from rat alpha4/beta2 nAChR expressed in HEK293 cells. The assay is classed as cell-based. In a few lines: as §2
Assay [5] has as its target Neuronal acetylcholine receptor; alpha4/beta2 (Rattus norvegicus) (UniProt P09483+P12390). The assay is described as §3. The assay is classed as cell-based. In a few lines: as §2
Assay [6] addresses Neuronal acetylcholine receptor; alpha4/beta4 (Rattus norvegicus, UniProt P09483+P12392). Nature of the assay: Displacement of [3H]epibatidine from rat alpha4/beta4 nAChR expressed in HEK293 cells. The assay is classed as cell-based. In a few lines:
as §2

A short description of assay [7]: Displacement of [3H]MLA from rat/mouse alpha7 nAChR/5HT3A expressed in tsA201 cells. The assay is classed as cell-based. In a few lines: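 [3H]MLA binding on membranes from tsA201 cells transiently expressing a chimera of rat α7 amino-terminal domain and murine 5-HT3A ion-channel domain. Ki from IC50 via Cheng–Prusoff; 3–5 experiments in duplicate.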
Assay [8] deals with Sodium-dependent serotonin transporter (Homo sapiens, UniProt P31645). Nature of the assay: Displacement of [3H]-serotonin from human SERT expressed in African green monkey COS7 cells after 10 mins. Format: cell-based, COS-7. An outline of the steps: (§4)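 COS7 cells transiently transfected with human SERT, NET or DAT, assayed 40–48 h later. 30 min preincubation with compound in PBS pH 7.4 plus 0.1 mM CaCl2, 0.5 mM MgCl2; ascorbic acid 1 mM added for NET/DAT. Substrate 50 nM final: [3H]serotonin for SERT, [3H]dopamine for NET/DAT.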

Assay [9] concerns Mus musculus. Nature of the assay: Antidepressant like activity in mouse at 30 mg/kg, sc administered 20 mins before test measured for 6 mins by forced swimming test. The assay is classed as functional, organism-based. The arrangement: dose 30 mg/kg. An outline of the steps:
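Mice, n = 7–8, placed singly in a 16 cm beaker holding 20 cm of water at 23.5–24.5 °C. Compound in 0.9% saline given sc at 10 mL/kg 20 min before testing. Swim distance tracked by camera over 6 min, with the first minute excluded. Analysed by one-way ANOVA with planned comparisons.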

Assay [10] can be described thus: Selectivity ratio of Ki for rat/mouse alpha7 nAChR/5HT3A to Ki for rat alpha4/beta2 nAChR.
The species entered for assay [11] is Rattus norvegicus. Nature of the assay: Selectivity ratio of Ki for rat alpha3/beta4 nAChR to Ki for rat alpha4/beta2 nAChR.
The target of assay [12] is Sodium-dependent noradrenaline transporter (Homo sapiens, UniProt P23975). Nature of the assay: Displacement of [3H]-dopamine from human NET expressed in African green monkey COS7 cells after 10 mins. Format: cell-based, COS-7. In a few lines:
as §4

The target in assay [13] is Sodium-dependent dopamine transporter (Homo sapiens, UniProt Q01959). Nature of the assay: Displacement of [3H]-dopamine from human DAT expressed in African green monkey COS7 cells after 10 mins. The assay is classed as cell-based, COS-7. An outline of the steps: as §4
For assay [14], the species on record is Rattus norvegicus. The experiment in a line: Selectivity ratio of Ki for rat alpha4/beta4 nAChR to Ki for rat alpha4/beta2 nAChR.
Assay [15] has as its target Neuronal acetylcholine receptor subunit alpha-7 (Homo sapiens, UniProt P36544). The experiment in a line: Displacement of [3H]cytisine from alpha7 nAChR (unknown origin).
Assay [16] concerns the target Neuronal acetylcholine receptor; alpha4/beta2 (Homo sapiens, UniProt P17787+P43681). Nature of the assay: Displacement of [3H]cytisine from alpha4/beta2 nAChR (unknown origin). Format: protein-complex assay.

Neuronal acetylcholine receptor; alpha4/beta4, sequence (P09483 whole entry): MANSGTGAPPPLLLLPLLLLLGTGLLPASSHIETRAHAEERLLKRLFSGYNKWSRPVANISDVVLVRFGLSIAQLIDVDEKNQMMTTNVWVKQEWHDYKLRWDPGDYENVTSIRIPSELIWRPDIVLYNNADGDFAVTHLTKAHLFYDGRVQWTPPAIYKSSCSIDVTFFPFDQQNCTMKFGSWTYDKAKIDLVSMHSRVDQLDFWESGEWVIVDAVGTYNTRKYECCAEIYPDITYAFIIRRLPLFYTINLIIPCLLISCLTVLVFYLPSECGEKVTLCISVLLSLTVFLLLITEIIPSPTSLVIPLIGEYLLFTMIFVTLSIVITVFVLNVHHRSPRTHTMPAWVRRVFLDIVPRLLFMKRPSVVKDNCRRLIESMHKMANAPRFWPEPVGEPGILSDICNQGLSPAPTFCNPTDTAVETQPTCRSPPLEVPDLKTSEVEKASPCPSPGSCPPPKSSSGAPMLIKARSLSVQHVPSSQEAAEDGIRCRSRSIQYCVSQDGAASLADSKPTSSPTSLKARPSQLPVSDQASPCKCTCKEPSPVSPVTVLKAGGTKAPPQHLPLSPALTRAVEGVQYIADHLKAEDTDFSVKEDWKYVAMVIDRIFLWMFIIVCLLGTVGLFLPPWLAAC
Neuronal acetylcholine receptor; alpha4/beta4, sequence (P12392 whole entry): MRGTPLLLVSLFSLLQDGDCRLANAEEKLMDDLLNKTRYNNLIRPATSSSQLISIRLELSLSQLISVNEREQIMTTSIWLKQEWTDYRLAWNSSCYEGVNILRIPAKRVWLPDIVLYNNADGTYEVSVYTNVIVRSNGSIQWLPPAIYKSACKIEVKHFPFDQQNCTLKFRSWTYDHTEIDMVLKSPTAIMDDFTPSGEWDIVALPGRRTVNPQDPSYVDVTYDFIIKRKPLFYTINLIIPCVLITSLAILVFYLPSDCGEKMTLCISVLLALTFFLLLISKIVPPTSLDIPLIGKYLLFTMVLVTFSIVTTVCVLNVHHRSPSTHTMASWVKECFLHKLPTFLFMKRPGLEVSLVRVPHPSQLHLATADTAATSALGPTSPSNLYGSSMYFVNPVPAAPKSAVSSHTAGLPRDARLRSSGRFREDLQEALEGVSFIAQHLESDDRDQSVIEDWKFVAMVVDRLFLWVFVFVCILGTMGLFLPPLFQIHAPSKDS
Neuronal acetylcholine receptor; alpha4/beta2 (Rattus norvegicus, UniProt P09483+P12390), sequence (P09483 whole entry): as the sequence (P09483 whole entry) above
Neuronal acetylcholine receptor; alpha4/beta2 (Rattus norvegicus, UniProt P09483+P12390), sequence (P12390 whole entry): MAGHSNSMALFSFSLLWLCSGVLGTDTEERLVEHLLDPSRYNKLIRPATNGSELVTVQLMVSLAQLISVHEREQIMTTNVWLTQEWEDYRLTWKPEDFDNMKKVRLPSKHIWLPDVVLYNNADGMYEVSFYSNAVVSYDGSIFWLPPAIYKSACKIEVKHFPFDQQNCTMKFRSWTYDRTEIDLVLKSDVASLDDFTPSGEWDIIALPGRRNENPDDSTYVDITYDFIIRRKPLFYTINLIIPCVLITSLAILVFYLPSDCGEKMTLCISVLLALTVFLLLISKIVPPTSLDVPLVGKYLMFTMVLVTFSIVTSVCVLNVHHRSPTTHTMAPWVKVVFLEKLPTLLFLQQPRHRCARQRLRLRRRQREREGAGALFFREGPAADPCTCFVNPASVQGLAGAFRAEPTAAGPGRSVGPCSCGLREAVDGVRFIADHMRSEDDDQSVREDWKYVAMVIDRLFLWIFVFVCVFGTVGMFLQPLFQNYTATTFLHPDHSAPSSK
Nicotinic acetylcholine receptor alpha-4/beta-2, sequence (Q9ERK7 whole entry): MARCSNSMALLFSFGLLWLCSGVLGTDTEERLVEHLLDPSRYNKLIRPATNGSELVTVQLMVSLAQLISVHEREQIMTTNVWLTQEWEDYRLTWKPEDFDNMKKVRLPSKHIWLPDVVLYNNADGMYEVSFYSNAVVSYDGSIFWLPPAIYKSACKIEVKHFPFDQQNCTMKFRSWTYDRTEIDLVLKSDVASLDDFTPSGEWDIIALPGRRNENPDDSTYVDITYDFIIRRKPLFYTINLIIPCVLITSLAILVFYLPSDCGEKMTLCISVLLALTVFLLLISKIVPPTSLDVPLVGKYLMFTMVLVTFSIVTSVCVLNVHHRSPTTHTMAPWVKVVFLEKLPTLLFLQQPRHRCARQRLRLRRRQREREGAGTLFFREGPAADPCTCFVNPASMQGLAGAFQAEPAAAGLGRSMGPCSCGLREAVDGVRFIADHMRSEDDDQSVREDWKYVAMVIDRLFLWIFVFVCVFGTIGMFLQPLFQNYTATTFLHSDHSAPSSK
Nicotinic acetylcholine receptor alpha-4/beta-2, sequence (Q8R493 whole entry): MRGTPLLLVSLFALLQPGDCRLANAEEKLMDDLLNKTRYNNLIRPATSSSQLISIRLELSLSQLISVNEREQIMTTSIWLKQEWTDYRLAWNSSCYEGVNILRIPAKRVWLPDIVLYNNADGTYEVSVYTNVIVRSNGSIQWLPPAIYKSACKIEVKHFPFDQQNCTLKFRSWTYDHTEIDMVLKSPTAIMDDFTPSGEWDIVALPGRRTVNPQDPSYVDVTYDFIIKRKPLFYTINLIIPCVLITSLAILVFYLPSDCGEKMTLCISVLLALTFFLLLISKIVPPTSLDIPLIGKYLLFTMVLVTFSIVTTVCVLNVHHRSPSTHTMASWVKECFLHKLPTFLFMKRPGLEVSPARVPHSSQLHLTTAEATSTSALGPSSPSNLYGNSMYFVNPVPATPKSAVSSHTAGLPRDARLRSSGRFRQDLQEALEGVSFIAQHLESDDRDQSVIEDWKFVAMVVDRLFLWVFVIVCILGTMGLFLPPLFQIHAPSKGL
T1 sequence (P04757 whole entry): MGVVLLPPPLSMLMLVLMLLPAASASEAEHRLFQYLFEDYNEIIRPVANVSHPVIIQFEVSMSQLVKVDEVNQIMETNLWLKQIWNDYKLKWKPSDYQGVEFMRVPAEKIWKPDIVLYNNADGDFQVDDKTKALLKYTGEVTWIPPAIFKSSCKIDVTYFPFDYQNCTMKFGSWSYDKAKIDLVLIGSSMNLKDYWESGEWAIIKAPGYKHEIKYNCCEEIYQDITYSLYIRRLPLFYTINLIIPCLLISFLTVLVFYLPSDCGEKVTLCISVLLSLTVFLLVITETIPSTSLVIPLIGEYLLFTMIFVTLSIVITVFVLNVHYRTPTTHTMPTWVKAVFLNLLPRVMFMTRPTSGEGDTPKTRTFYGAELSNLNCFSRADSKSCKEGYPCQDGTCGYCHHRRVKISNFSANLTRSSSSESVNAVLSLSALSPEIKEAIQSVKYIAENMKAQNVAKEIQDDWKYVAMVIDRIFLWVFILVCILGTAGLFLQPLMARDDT
T1 sequence (P12392 whole entry): as the sequence (P12392 whole entry) above
Neuronal acetylcholine receptor subunit alpha-7, sequence (P36544 whole entry): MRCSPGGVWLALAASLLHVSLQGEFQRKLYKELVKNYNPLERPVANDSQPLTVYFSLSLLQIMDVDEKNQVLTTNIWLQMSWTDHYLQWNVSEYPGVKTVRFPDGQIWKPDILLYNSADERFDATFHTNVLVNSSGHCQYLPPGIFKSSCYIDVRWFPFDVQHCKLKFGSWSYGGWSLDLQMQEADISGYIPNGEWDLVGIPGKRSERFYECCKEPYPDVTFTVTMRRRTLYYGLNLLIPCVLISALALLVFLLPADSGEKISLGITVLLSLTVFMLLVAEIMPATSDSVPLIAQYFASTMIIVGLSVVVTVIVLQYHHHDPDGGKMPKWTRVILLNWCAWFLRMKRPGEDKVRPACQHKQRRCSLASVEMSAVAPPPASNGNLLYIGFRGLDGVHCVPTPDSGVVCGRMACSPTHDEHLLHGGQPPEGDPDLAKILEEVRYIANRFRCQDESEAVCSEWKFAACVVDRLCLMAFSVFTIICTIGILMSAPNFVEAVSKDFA
Neuronal acetylcholine receptor; alpha4/beta2 (Homo sapiens, UniProt P17787+P43681), sequence (P17787 whole entry): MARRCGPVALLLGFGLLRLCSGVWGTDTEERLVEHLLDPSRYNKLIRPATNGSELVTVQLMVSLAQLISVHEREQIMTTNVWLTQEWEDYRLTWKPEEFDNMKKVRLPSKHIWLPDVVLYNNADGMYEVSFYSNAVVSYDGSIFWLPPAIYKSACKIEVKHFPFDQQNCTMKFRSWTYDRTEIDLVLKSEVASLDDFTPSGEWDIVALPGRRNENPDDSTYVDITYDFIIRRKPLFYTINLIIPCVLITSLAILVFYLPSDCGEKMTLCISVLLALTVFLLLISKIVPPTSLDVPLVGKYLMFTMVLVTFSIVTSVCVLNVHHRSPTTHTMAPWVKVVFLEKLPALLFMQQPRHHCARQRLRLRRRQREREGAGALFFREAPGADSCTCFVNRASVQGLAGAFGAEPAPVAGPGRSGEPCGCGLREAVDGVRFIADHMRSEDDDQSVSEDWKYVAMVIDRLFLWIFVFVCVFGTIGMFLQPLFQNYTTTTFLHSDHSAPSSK
Neuronal acetylcholine receptor; alpha4/beta2 (Homo sapiens, UniProt P17787+P43681), sequence (P43681 whole entry): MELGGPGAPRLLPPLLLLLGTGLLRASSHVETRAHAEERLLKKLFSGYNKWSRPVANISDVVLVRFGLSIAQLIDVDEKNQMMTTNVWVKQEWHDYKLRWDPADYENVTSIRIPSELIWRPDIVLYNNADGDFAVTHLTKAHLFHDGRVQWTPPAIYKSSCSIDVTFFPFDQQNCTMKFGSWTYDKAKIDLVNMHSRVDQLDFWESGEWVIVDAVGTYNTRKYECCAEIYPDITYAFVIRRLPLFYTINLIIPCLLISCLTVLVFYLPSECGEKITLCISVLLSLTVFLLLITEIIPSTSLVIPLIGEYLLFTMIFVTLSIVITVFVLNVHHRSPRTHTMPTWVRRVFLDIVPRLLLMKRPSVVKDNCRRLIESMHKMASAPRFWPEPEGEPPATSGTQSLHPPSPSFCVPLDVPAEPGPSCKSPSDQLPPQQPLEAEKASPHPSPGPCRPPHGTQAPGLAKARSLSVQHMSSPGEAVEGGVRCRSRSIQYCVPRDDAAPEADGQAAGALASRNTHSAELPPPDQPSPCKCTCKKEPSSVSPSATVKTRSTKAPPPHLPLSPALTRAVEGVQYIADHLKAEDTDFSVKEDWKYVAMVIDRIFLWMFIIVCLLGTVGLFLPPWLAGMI

Regarding `COc1cc2c(cc1OC)CN(C)CC2`, the values for the IC50 in assay [1] and in assay [3] were 12 µM and 100 µM, respectively. Moreover, the Ki in assay [2] is 300 µM; in [4], 0.87 µM; in assay [6], 300 µM; in assay [7], greater than 500 µM; in assay [8] it was 46.7 µM; in assay [12] it was 129 µM. For the same compound, the Ki in [13] was greater than 10000 µM. Besides, in assay [5], the inhibition entry was “Dose-dependent effect”. Moreover, in assay [9], the result was Active. Also, the Ratio Ki in assay [10], in [11] and in assay [14] was greater than 300 in each case.
With `CN1CCc2cc3c(cc2C1)OCO3`, the IC50 in [1] turned out to be 2.6 µM; in [3], 300 µM. The Ki in assay [2] amounted to 300 µM; in [4], 1.7 µM; in [6], 50 µM; in [7], 500 µM. In addition, the inhibition result in assay [5] was “Dose-dependent effect”.
On to `CCCCC1c2cc(OC)c(OC)cc2CCN1C` (stereo unspecified), for which the IC50 in assay [1] is greater than 300 µM. Further, the affinity in assay [4] corresponds to a Ki of 30 µM.
Consider `CO[C@H]1CC=C2CCN3CCC4=C(CC(=O)OC4)[C@]23C1`, for which the inhibitory constant (Ki) in [15] was determined as 10.5 µM.
Take `COc1cc2c(cc1O)CCN(C)C2`: the concentration for half-maximal inhibition (IC50) in assay [1] was 33 µM; in [3], 1000 µM. Besides, the inhibition constant (Ki) is 300 µM in assay [2], 10 µM in [4], 100 µM in assay [6] and greater than 500 µM in assay [7]. In addition, in assay [5], the inhibition entry was “Dose-dependent effect”.
On to `CCC1c2cc(OC)c(OC)cc2CCN1C` (stereo unspecified), for which the 50% inhibitory concentration (IC50) in assay [1] is greater than 300 µM. In [4], this compound showed a Ki of 300 µM.
As for `COc1cc2c(cc1OC)C(C1CCCCC1)N(C)CC2` (stereo unspecified), in assay [1], the IC50 was greater than 300 µM. Further, the affinity in [4] corresponds to a Ki of 300 µM.
On the same counts, the results for `COc1cc2c(cc1OC)C(c1ccccc1)N(C)CC2` (stereo unspecified) are greater than 300 µM and 100 µM.
Take `COc1cccc(C2c3cc(OC)c(OC)cc3CCN2C)c1` (stereo unspecified): the IC50 in assay [1] is greater than 300 µM. This compound registered a Ki in assay [4] of 300 µM.
Regarding `COc1ccc(C2c3cc(OC)c(OC)cc3CCN2C)cc1OC` (stereo unspecified), in assay [1], the IC50 was greater than 300 µM. Moreover, in [4], the inhibition constant (Ki) was greater than 300 µM.
Consider `CN1CCc2cc(O)c(O)cc2C1`, for which the IC50 is 16 µM in assay [1] and greater than 1000 µM in assay [3]. The inhibition constant Ki is 100 µM in assay [2], 6.8 µM in assay [4], 100 µM in assay [6] and greater than 500 µM in assay [7]. The inhibition result in assay [5] is “Dose-dependent effect”.
For `COc1cc2c(cc1O)CN(C)CC2`, the results for the IC50 in [1] and in assay [3] were 4.4 µM and greater than 1000 µM, respectively. Moreover, the Ki in assay [2] is 300 µM; in assay [4], 1.7 µM; in assay [6], 100 µM; in assay [7] it was greater than 500 µM. The inhibition result in assay [5] is “Dose-dependent effect”.
`COc1cc2c(cc1OC)C1CCCN1CC2` (racemic): the half-maximal inhibitory concentration (IC50) was 31 µM in [1] and 100 µM in [3]. In addition, the inhibitory constant (Ki) in assay [2] was 300 µM; in assay [4] it was 5.5 µM; in assay [6] it was 100 µM; in [7] it was greater than 500 µM. Moreover, the inhibition entry in assay [5] was “Dose-dependent effect”.
As to `c1c2c(cc3c1OCO3)C1CCCN1CC2` (racemic), the IC50 is 3.3 µM in [1] and 100 µM in [3]. The Ki came to 100 µM in [2], 0.55 µM in assay [4] and 21 µM in assay [6]. Moreover, the inhibition entry in assay [5] was “Dose-dependent effect”.
With `COc1cc2c(cc1O)CCN1CCCC21` (racemic), the IC50 was 50 µM in assay [1] and 300 µM in assay [3]. The Ki stood at 300 µM in [2], 100 µM in assay [4], 100 µM in [6] and 500 µM in [7]. In addition, the inhibition result in [5] is “Dose-dependent effect”.
With `COc1cc2c(cc1O)C1CCCN1CC2` (racemic), the figures for the IC50 in [1] and in assay [3] were 23 µM and 300 µM, respectively. For the same compound, the inhibition constant (Ki) in assay [2] was 100 µM; in assay [4] it was 3.4 µM; in assay [6] it was 100 µM; in assay [7] it was 300 µM. In assay [5], the inhibition result is “Dose-dependent effect”.
Take `Oc1cc2c(cc1O)C1CCCN1CC2` (racemic): the results for the IC50 in assay [1] and in assay [3] were 100 µM and 1000 µM, respectively. Moreover, the Ki in assay [2] was determined as 100 µM; in assay [4], 11 µM; in assay [6] it was 50 µM; in [7], 300 µM. Further, in assay [5], the inhibition result was “Dose-dependent effect”.
Take `COc1cc2c(cc1OC)[C@]13CCCC[C@H]1CCN3CC2` (relative stereo): the IC50 in assay [1] was determined as 31 µM; in assay [3], 50 µM. The inhibition constant (Ki) is 100 µM in assay [2], 100 µM in assay [4], 100 µM in [6] and 30 µM in assay [7]. For the same compound, the inhibition result in assay [5] was “Dose-dependent effect”.
On to `c1c2c(cc3c1OCO3)[C@]13CCCC[C@H]1CCN3CC2` (relative stereo), for which the figures for the 50% inhibitory concentration (IC50) in [1] and in assay [3] were 9.2 µM and 50 µM, respectively. Besides, the Ki in assay [2] worked out at 30 µM; in assay [4], 7.3 µM; in assay [6] it was 50 µM; in assay [7], 18 µM. Moreover, the inhibition result in assay [5] was “Dose-dependent effect”.
In the case of `COc1cc2c(cc1O)CCN1CC[C@@H]3CCCC[C@@]231` (relative stereo), the half-maximal inhibitory concentration (IC50) was found to be 2.3 µM in assay [1] and 50 µM in [3]. Also, the Ki in assay [2] was 100 µM; in [4], 8.5 µM; in assay [6], 50 µM; in assay [7] it was 20 µM. Besides, the inhibition entry in assay [5] is “Dose-dependent effect”.
As for `COc1cc2c(cc1O)[C@]13CCCC[C@H]1CCN3CC2` (relative stereo), the IC50 was found to be 2.9 µM in [1] and 33 µM in [3]. Further, the Ki was 30 µM in [2], 18 µM in [4], 23 µM in assay [6] and 5.5 µM in assay [7]. Also, the inhibition entry in assay [5] was “Dose-dependent effect”.
Regarding `Oc1cc2c(cc1O)[C@]13CCCC[C@H]1CCN3CC2` (relative stereo), the IC50 in assay [1] was determined as 0.58 µM; in assay [3] it was 50 µM. Besides, the Ki worked out at 30 µM in assay [2], 1.5 µM in assay [4], 19 µM in assay [6] and 7.3 µM in assay [7]. Moreover, in [5], the inhibition entry is “Dose-dependent effect”.
`COc1cc2c(cc1O)CCN1CC=C3C=C[C@H](OC)C[C@]321` [ERYSODINE] came in with a Ki in [15] of 7.5 µM.
`COc1cc2c(cc1OC)[C@]13C[C@@H](OC)C=CC1=CCN3CC2` [ERYSOTRINE] had a Ki in [16] of 0.6 µM.

The term IC50 denotes the concentration at which inhibition is half-maximal. Usually Ki stands for the equilibrium dissociation constant of an inhibitor or competing ligand from its target.
